Measurements reported in PubChem BioAssay AID2247 (Johns Hopkins Ion Channel Center, 2010).
Hit rate of the full screen: of about 300,000 compounds, about 1,200 (0.4%) were called active.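 Rule for the calls: active = B-score over 3 SD under the library average, no early fluorescence shift, positive overall ratio signal; inactive = the rest.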 For the sample, actives were picked, then their nearest neighbours and some compounds at random.

The compounds below were run against Short transient receptor potential channel 4 (Mus musculus) (UniProt Q9QUQ5) (assay: inhibitors of mouse TRPC4 channel, primary screen, Fluo4 calcium, HEK293 TRPC4beta/mu-opioid cells (AID 2247)). Details: DAMGO-evoked Fluo4 calcium flux, at 10 µM; hits give low values.
Sequence of Short transient receptor potential channel 4 (Mus musculus) (Q9QUQ5 whole entry, looked up): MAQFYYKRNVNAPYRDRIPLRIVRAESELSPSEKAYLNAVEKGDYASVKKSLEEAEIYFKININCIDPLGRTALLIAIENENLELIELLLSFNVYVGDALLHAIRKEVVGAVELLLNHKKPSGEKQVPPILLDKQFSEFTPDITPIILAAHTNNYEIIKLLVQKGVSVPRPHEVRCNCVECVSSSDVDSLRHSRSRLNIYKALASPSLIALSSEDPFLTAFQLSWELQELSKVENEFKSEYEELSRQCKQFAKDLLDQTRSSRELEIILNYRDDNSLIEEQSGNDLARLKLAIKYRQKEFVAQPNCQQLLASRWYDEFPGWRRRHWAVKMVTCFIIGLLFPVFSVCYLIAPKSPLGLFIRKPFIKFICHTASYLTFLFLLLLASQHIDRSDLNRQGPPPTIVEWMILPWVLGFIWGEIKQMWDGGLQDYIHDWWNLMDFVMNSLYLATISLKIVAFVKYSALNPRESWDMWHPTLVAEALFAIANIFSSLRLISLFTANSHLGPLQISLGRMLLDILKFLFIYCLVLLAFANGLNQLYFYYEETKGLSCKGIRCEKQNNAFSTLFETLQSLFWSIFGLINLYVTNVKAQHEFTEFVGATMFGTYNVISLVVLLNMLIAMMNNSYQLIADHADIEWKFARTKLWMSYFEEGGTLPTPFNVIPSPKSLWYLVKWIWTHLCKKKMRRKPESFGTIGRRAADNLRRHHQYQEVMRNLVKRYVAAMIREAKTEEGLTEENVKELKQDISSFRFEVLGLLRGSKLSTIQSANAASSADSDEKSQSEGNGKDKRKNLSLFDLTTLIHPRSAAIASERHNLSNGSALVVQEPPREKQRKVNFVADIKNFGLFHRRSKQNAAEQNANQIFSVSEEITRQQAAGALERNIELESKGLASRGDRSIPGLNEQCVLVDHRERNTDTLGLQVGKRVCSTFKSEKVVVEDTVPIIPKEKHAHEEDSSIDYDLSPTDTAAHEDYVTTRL
Outline: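 Assay system – HEK293 line stably carrying TRPC4beta and mu-opioid receptor · Doses – single dose · Detection – Fluo4 calcium-dye fluorescence, kinetic read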

Row | SMILES | B-score
1 | CC(C)(O)C#Cc1ccc(CN2CCC(CO)(CCc3ccccc3)CC2)cc1 | inactive
2 | CC1(C)OC(=O)C(=CNC(CO)C(=O)O)C(=O)O1 (configuration not stated) | inactive
3 | COc1ccc2[nH]c(=O)c(CN(Cc3cccnc3)S(=O)(=O)c3ccccc3F)cc2c1 | inactive
4 | CCOC(=O)c1cc(C#N)c(N2CCCCC2)nc1-c1ccccc1 | -8 (active)
5 | O=C(NC1CC1)C1CCCN(C(=O)NC2CCCCC2)C1 (configuration not stated) | inactive
6 | Cc1ccccc1OCC(=O)NNC(=O)c1ccc(-n2cncn2)c([N+](=O)[O-])c1 | inactive
7 | N#CCCCn1c(O)c(N=NC(=O)C(O)c2ccccc2)c2ccccc21 (configuration not stated) | inactive
8 | Cc1cc(NC(=O)CN2C(=O)NC(C)(CCc3ccccc3)C2=O)no1 (configuration not stated) | inactive
9 | COc1ccc(-c2cc(C(=O)N(C)Cc3ccccc3)c3ccccc3n2)cc1 | inactive
10 | Cc1ccc(NC(=O)CSc2nc(=O)n(CCN(C)C)c3c2CCCC3)c(C)c1 | inactive
11 | Cc1ccc(NS(=O)(=O)c2ccc(C)c(NC(=O)COc3ccc4ccccc4c3)c2)c(C)c1 | inactive
12 | COc1ccc(CCN(C)CCN2C(=O)c3ccccc3C2=O)cc1OC | -8 (active)
13 | CC1CC(C)CN(CCCNC(=O)c2csc3c2CCCCC3)C1 (configuration not stated) | inactive
14 | COc1cccc2cc(C(N)=O)/c(=N\NC(=O)c3ccccc3)oc12 | -6 (active)
15 | Cc1nn(-c2ccccc2)c(=O)c2noc(C)c12 | inactive
16 | c1ccc(Nc2n[nH]nc2-c2ccccc2)cc1 | -6 (active)
17 | N#Cc1c(NC(=O)C2CCCO2)sc2c1CCCCC2 (configuration not stated) | inactive
18 | C[N+](C)(C)CCOP(=O)([O-])OC[C@H](O)CO | inactive
19 | O=C(CN(Cc1ccc(Br)cc1)S(=O)(=O)c1ccccc1)NCc1ccncc1 | inactive
20 | O=C(O)C(F)(F)C(NCc1ccccc1)c1ccccc1 (configuration not stated) | inactive
21 | CC1CN(CCCOc2ccccc2-c2ccccc2)CC(C)O1 (configuration not stated) | inactive
22 | CCCCn1c(N)c(N(CCOC)C(=O)c2cccc(S(=O)(=O)N3CCCCC3)c2)c(=O)[nH]c1=O | inactive

Row | SMILES | B-score
23 | N#Cc1c(-c2ccccc2)nc(SCc2ccc([N+](=O)[O-])cc2)[nH]c1=O | inactive
24 | CCCCCn1c(=O)[nH]c2cc(C(=O)NCCCN3CCCCC3C)ccc2c1=O (configuration not stated) | inactive
25 | O/N=C(\C[n+]1ccccc1)c1ccc(Br)cc1 | inactive
26 | NC(=O)c1cc2ccccc2o/c1=N/NC(=O)c1cccc(F)c1 | inactive
27 | Cc1ccccc1N(C(=O)Cc1cccs1)C(C(=O)NC1CCCCC1)c1cn(C)nc1C (configuration not stated) | inactive
28 | CC1CCCN(CCOCCOc2ccccc2-c2ccccc2)C1 (configuration not stated) | -7 (active)
29 | CC(C)Cc1nc(N2CCOCC2)c(C#N)c2c1CCC2 | -6 (active)
30 | COc1ccc(-c2n[nH]c(C)c2-c2ccccc2OC)c(O)c1 | -6 (active)
31 | COC(=O)c1onc(-c2c(OC)cc(OC)cc2OC)c1C(=O)OC | inactive
32 | CSCCNCc1cn(-c2ccc(F)cc2F)nc1-c1ccccc1C | -7 (active)
33 | CCOc1ccc(CCNC(=O)CN2C(=O)NC3(CCc4ccccc43)C2=O)cc1OCC (configuration not stated) | inactive
34 | CC(=O)Nc1ccc(S(=O)(=O)Oc2ccc(Br)cc2C(=S)N2CCOCC2)cc1 | inactive
35 | Cc1ccc(OCC(=O)NNC(=S)NCc2ccccc2)cc1 | inactive
36 | CCC1(c2ccccc2)NC(=O)N(CC(=O)c2ccc3c(c2)OCO3)C1=O (configuration not stated) | inactive
37 | Cc1cc(CNC(=O)c2cccc([N+](=O)[O-])c2)c2ccccc2n1 | inactive
38 | CC(C)n1c(COc2ccccc2)nc2ccccc21 | inactive
39 | COc1cccc(N(CC(=O)NCc2ccccc2)C(=O)CCC(=O)Nc2nccs2)c1 | inactive
40 | COc1ccc(NC(=O)CN(C)C(=O)c2cc(-c3ccc(C)o3)nc3ccccc23)cc1 | inactive
41 | NC1=NC[C@@H](Cc2ccc(O)cc2)N1CC1CCCCC1 | inactive
42 | CCc1nc(SCC(=O)Nc2ccccc2OC)n[nH]1 | inactive
43 | Oc1ccc(-c2nnc(Nc3ccccc3)c3ccccc23)cc1 | inactive
44 | Cc1cccc(Cn2c(SCCO)nc3c2c(=O)n(C)c(=O)n3C)c1 | inactive

Row | SMILES | B-score
45 | CCOC(=O)C1CCN(Cc2ccc(-c3ccccc3)cc2)CC1 | inactive
46 | CCN1CCN(CC(=O)Nc2sc3c(c2C#N)CCC3)CC1 | inactive
47 | Cc1onc(-c2c(F)cccc2Cl)c1C(=O)N(C)CC(=O)Nc1cccc(F)c1 | -7 (active)
48 | O=C(NNC(=S)NCc1ccccc1)c1ccc(OC(F)F)cc1 | inactive
49 | Cc1ccc(C(=O)Nc2nnc(C3=COCCO3)o2)cc1C | -6 (active)
50 | Cc1ccc(CSc2nc(-c3ccccc3)c(C#N)c(=O)[nH]2)cc1 | -6 (active)
51 | Cc1onc(-c2c(Cl)cccc2Cl)c1C(=O)NNC(=O)c1c(-c2c(Cl)cccc2Cl)noc1C | inactive
52 | CC(C)c1nc(N2CCOCC2)c(C#N)c2c1COC(C)(C)C2 | inactive
53 | CN(C)CCN(C(=O)C1CCCCC1)c1nc2cc3c(cc2s1)OCO3 | -6 (active)
54 | CCOC(=O)N1CCN(S(=O)(=O)N2CCCC(C(=O)NCCCN3CCC(C)CC3)C2)CC1 (configuration not stated) | inactive
55 | CC1(C)OC(=O)C(=CSc2ccc(C(C)(C)C)cc2)C(=O)O1 | inactive
56 | O=C(COC(=O)c1ccc([N+](=O)[O-])cc1Cl)NC(=O)c1ccccc1 | inactive
57 | O=C(COc1ccccc1Cl)Nc1ccccc1C(=O)NC1CC1 | inactive
58 | COc1ccc(-n2ncc3c(SCC(=O)NNC(C)=O)ncnc32)cc1 | inactive
59 | CC(=O)Oc1ccc(NC(=O)CCC2CCCCC2)c(C(=O)O)c1 | -6 (active)
60 | O=C(COC(=O)/C=C/c1cccc(Cl)c1)NCCc1ccccc1 | inactive
61 | CCc1ccc2oc(=O)cc(CN3CCCCC3C)c2c1 (configuration not stated) | inactive
62 | O=C(CN1CCOc2ccccc21)N1CCC(Cc2ccccc2)CC1 | inactive
63 | CCCCC(c1nnnn1CS(=O)(=O)c1ccc(C)cc1)N1CCC(C(N)=O)CC1 (configuration not stated) | inactive
64 | CN1CCNC(=O)C1CC(=O)N1CC=C(c2ccc(F)cc2)CC1 (configuration not stated) | inactive
65 | c1ccc(-c2ccccc2OCCN2CCCCC2)cc1 | inactive
66 | N#Cc1c(NC(=O)CCCl)sc2c1CCCCC2 | inactive

Row | SMILES | B-score
67 | CC1CCCCC1NC(=O)/C(C#N)=C/C=C/c1ccccc1[N+](=O)[O-] (configuration not stated) | inactive
68 | O=[N+]([O-])c1ccccc1Nc1ccc(O)cc1 | -6 (active)
69 | CCc1ccc(C(=O)COC(=O)c2ccco2)cc1 | inactive
70 | CCCSc1nc2c(c(=O)n(C)c(=O)n2C)n1Cc1ccc(C)cc1 | inactive
71 | COc1cc(N2CCCC2)c(OC)cc1/C=C(/C#N)c1cccc(Br)c1 | inactive
72 | Cc1ccc(CNC(=O)C(=O)c2cn(CC(=O)N3CCCC3)c3ccccc23)cc1 | inactive
73 | O=C(Nc1nnc(C2=COCCO2)o1)c1ccc([N+](=O)[O-])s1 | inactive
74 | COCCn1c(SC(C)C(=O)NC2CC2)nnc1-c1cccc(C)c1 (configuration not stated) | inactive
75 | COc1ccc(/C(C)=N/N2CCOCC2)c(O)c1 | inactive
76 | Nc1nc(-c2ccccc2)cc(-c2ccccc2)n1 | inactive
77 | Cc1ccc(-n2c(C)cc(/C=N\NC(=O)CC(=O)NC(C)C)c2C)cc1 | inactive
78 | O=C(O)c1ccccc1C(=O)NC1=NN(c2ccccc2)CC1 | inactive
79 | Oc1ccc(/C=N/Nc2nc(-c3ccccc3F)nc3ccccc23)c(O)c1 | inactive
80 | CC(C)c1ccc(S(=O)(=O)N2CCN(C(=O)CN3C(=O)NC(C)(c4ccccc4)C3=O)CC2)cc1 (configuration not stated) | inactive
81 | CSCC[C@H](NC(=O)NCc1cccs1)C(=O)O | inactive
82 | FC(F)Oc1ccccc1NC(=S)Nc1cccc(Cl)c1Cl | -7 (active)
83 | Nc1ccc(OCC(O)C[n+]2ccc(CCS(=O)(=O)[O-])cc2)cc1 (configuration not stated) | inactive
84 | Nc1ccc(C(=O)N2CCN(S(=O)(=O)c3ccc(Cl)cc3)CC2)cc1[N+](=O)[O-] | inactive
85 | CC(C)Oc1ccc(CCC(=O)NNC(=S)NCc2ccccc2)cc1 | -6 (active)
86 | COc1ncnc2sc3c(c12)CCCC3 | -6 (active)
87 | NC(=O)c1c(NC(=O)CSc2nc(N)cc(=O)[nH]2)sc2c1CCCC2 | inactive
88 | Cc1cc(C)n2nc(C(=O)OCC(=O)N(CCC#N)c3ccc(F)cc3)nc2n1 | inactive

Row | SMILES | B-score
89 | O=C(COC(=O)c1ccc(F)cc1)NCCCc1ccccc1 | inactive
90 | COc1ccccc1CN1CCN(C(c2ccccc2)c2ccccc2)CC1 | inactive
91 | CCN(CC)C(=O)Cn1cc(S(=O)(=O)CC(=O)NCc2ccc3c(c2)OCO3)c2ccccc21 | inactive
92 | Fc1ccccc1COc1ccccc1CNCc1ccncc1 | -7 (active)
93 | CCOC(=O)c1cc(C)nc(S(C)(=O)=O)c1C#N | inactive
94 | Cc1nc2c(c(C)nn2-c2ccccc2)c(C)c1C | inactive
95 | CC1(C)S[C@@H]2[C@H](NC(=O)COc3ccccc3)C(=O)N2C1C(=O)OCc1ccccc1 (some centres not stated) | inactive
96 | CC(C)(C)c1cc2cccnc2n1Cc1ccccc1 | -7 (active)
97 | N=c1c2c3c(sc2ncn1N)CCCC3 | inactive
98 | COc1ccccc1C(=O)N(Cc1ccc(C)o1)C1CCS(=O)(=O)C1 (configuration not stated) | inactive
99 | O=C(CSc1ncnc2c1oc1ccccc12)NC1CCCC1 | inactive
100 | O=C(/C=C/NNC(=O)c1cccc(Br)c1)c1ccccc1 | inactive
101 | COc1ccc(N2C(=O)C3C(C2=O)C(C(=O)c2ccccc2)N2CCCC32)cc1 (configuration not stated) | inactive
102 | COc1ccc(CCN2C(=O)C3CC=C(C)CC3C2=O)cc1OC (configuration not stated) | inactive
103 | Cc1c(CN2CCC(n3nccc3NC(=O)CCc3ccccc3)CC2)cnn1C | -7 (active)
104 | CC(NCc1ccccc1OC1CCCC1)c1ccccc1 (configuration not stated) | -6 (active)
105 | CCOc1ccc(Cn2c(SCCCCC#N)nc3c2c(=O)n(C)c(=O)n3C)cc1OCC | -5 (active)
106 | CCCc1c(C(=O)N/N=C(\C)CCc2ccc(OC)cc2)nnn1-c1nonc1N | inactive
107 | Cc1ccc(S(=O)(=O)CC(=O)Nc2sc(C)c(C)c2C(N)=O)cc1 | inactive
